What was measured:
[1] = Growth inhibition of human QGY7701 cells after 48 hrs by MTT assay; format: functional; details: QGY7701, 48 h
In short: (§1)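 Cells seeded at 8000/well, treated 24 h later in duplicate with a range of concentrations (DMSO stock 10 g/L diluted in fresh medium), 48 h at 37 °C, 5% CO2. MTT (5 mg/ml in PBS) added for 4 h, formazan dissolved in DMSO, absorbance read at 570 nm. IC50 is the concentration giving 50% survival.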

[2] = Selectivity index, ratio of CC50 for human HepG2(2.2.15) cells to IC50 for HBV infected in human HepG2(2.2.15) cells assessed as inhibition of HBeAg production; format: functional
In short: (§2)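 Selectivity index calculated as CC50 in HepG2 2.2.15 cells (MTT, 9-day exposure) divided by IC50 for HBeAg or HBsAg reduction (ELISA of 9-day supernatants).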

[3] = Growth inhibition of human L02 cells after 48 hrs by MTT assay; format: functional, cell-based; details: L02, 48 h; in short: as §1
[4] = system: Hepatitis B virus; experiment: Antiviral activity against HBV infected in human HepG2(2.2.15) cells assessed as inhibition of HBeAg production after 9 days by ELISA; format: functional, organism-based; details: HepG2 2.2.15, 216 h
In short: (§3)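 HepG2 2.2.15 cells (HBV-producing) given a range of compound concentrations for nine days; culture supernatants collected and HBsAg or HBeAg levels measured by ELISA. IC50 taken as the concentration giving 50% inhibition of antigen level.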

[5] = system: Hepatitis B virus; experiment: Antiviral activity against HBV infected in human HepG2(2.2.15) cells assessed as inhibition of viral replication after 9 days by fluorescence PCR method; format: functional, organism-based; details: HepG2 2.2.15, 216 h
In short: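 HepG2 2.2.15 cells given a range of compound concentrations for nine days; HBV DNA quantified by fluorescence PCR. IC50 taken as the concentration giving 50% inhibition of HBV DNA replication.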

[6] = Selectivity index, ratio of CC50 for human HepG2(2.2.15) cells to IC50 for HBV infected in human HepG2(2.2.15) cells assessed as inhibition of viral replication; format: functional
In short: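 Selectivity index calculated as CC50 in HepG2 2.2.15 cells (MTT, 9-day exposure) divided by IC50 for HBV DNA reduction measured by fluorescence PCR after 9 days.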

[7] = system: A549; experiment: Growth inhibition of human A549 cells after 48 hrs by MTT assay; format: functional, cell-based; details: A549, 48 h; in short: as §1
[8] = Selectivity index, ratio of CC50 for human HepG2(2.2.15) cells to IC50 for HBV infected in human HepG2(2.2.15) cells assessed as inhibition of HBsAg production; format: functional; in short: as §2
[9] = system: HeLa; experiment: Growth inhibition of human HeLa cells after 48 hrs by MTT assay; format: functional, cell-based; in short: as §1
[10] = system: Huh-7; experiment: Growth inhibition of human HuH7 cells after 48 hrs by MTT assay; format: functional, cell-based; details: Huh-7, 48 h; in short: as §1
[11] = Cytotoxicity against human HepG2(2.2.15) cells compound treated for 48 hrs followed by incubation for 9 days by MTT assay; format: cell-based
In short: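 HepG2 2.2.15 cells kept 48 h in plates before adding compounds (DMSO stocks serially diluted in medium), then incubated at 37 °C for 9 days. Media-only wells as blank. MTT (5 g/L) added 4 h before lysis in 10% SDS/50% DMF, pH 7.2; OD at 570 nm gives percent cell death; CC50 derived.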

[12] = system: Hepatitis B virus; experiment: Antiviral activity against HBV infected in human HepG2(2.2.15) cells assessed as inhibition of HBsAg production after 9 days by ELISA; format: functional, organism-based; details: HepG2 2.2.15, 216 h; in short: as §3
[13] = system: Huh-7; experiment: Ratio of 5-Fu IC50 to compound IC50 for human HuH7 cells after 48 hrs by MTT assay; format: functional
[14] = system: A549; experiment: Ratio of 5-Fu IC50 to compound IC50 for human A549 cells after 48 hrs by MTT assay; format: functional

Compound | IC50 [4] [µM] | IC50 [5] [µM] | IC50 [7] [µM] | IC50 [9] [µM] | IC50 [10] [µM] | IC50 [12] [µM] | IC50 [1] [µM] | Ratio CC50/IC50 [2] | IC50 [3] [µM] | Ratio CC50/IC50 [6] | Ratio CC50/IC50 [8] | CC50 at 48 h [11] [µM] | Ratio IC50 [13] | Ratio IC50 [14]
COc1ccc2c(=O)c(/C=C/C(=O)NCc3ccc(F)cc3F)coc2c1 | 14.8 | 37 | 13.3 | > 100 | > 100 | 14.3 | > 100 | 5.35 | > 200 | 2.14 | 5.55 | 79.2 | – | –
COc1ccc2c(=O)c(/C=C/C(=O)Nc3ccc(Cl)cc3)coc2c1 | 20.9 | 67.5 | > 100 | > 100 | 37.1 | 91.7 | > 100 | 12.97 | > 200 | 4.03 | 2.96 | 272 | – | –
Cc1ccc(CNC(=O)/C=C/c2coc3cc(O)ccc3c2=O)cc1 | 19.1 | 14.2 | 17.4 | > 100 | > 100 | 16.5 | 24.9 | 26.16 | > 200 | 35.31 | 30.27 | 501 | – | –
COc1ccc2c(=O)c(/C=C/C(=O)Nc3cccc(Cl)c3)coc2c1 | > 100 | > 100 | 0.47 | 11.8 | > 100 | > 100 | > 100 | – | > 200 | – | – | 1100 | – | 12

More lines, in order of falling IC50 [4], values ahead:

IC50 [4] [µM] | IC50 [5] [µM] | IC50 [7] [µM] | IC50 [9] [µM] | IC50 [10] [µM] | IC50 [12] [µM] | Compound | IC50 [1] [µM] | Ratio CC50/IC50 [2] | IC50 [3] [µM] | Ratio CC50/IC50 [6] | Ratio CC50/IC50 [8] | CC50 at 48 h [11] [µM] | Ratio IC50 [13] | Ratio IC50 [14]
14.4 | 24.3 | 22.5 | > 100 | 7.57 | 14 | COc1ccc(CNC(=O)/C=C/c2coc3cc(OC)ccc3c2=O)cc1 | 15.7 | 2.98 | > 200 | 1.77 | 3.08 | 43 | – | –
13.4 | 29 | 24.4 | 9.7 | 3.88 | 45.5 | O=C(/C=C/c1coc2cc(O)ccc2c1=O)Nc1ccccc1 | 17.9 | 61.12 | > 200 | 28.29 | 18.02 | 821 | 4 | –
2.34 | 4.7 | > 100 | > 100 | 8.43 | 10.2 | COc1ccc(CNC(=O)/C=C/c2coc3cc(O)ccc3c2=O)cc1 | 10 | 306.82 | > 200 | 152.76 | 70.25 | 718 | – | –

Reference: ChEMBL document CHEMBL2331205, “Anti-hepatitis B virus and anti-cancer activities of novel isoflavone analogs” (Eur J Med Chem, 2013)
